Assay results from article PMC6016630 (British Journal of Pharmacology, 2018).

Tests used:
male CD‐1 mice = test: T‐maze continuous alternation task, MK‐801‐induced memory impairment; type: in vivo, mouse; settings: for time spent in the T‐maze vs. MK‐801/vehicle‐treated group: P > 0.05
How it was run: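 Male CD-1 mice (about 28 g) on a reversed light cycle, tested in the dark phase in an enclosed, elevated T-maze under dim light (10 lux). MK-801 s.c. 30 min pre-test; test compound (0.1–75 mg·kg−1 p.o., Natrosol/Tween vehicle) given just after it. 14 trials in 14 min; mice completing <50% excluded. Reversal scaled: saline/vehicle 100%, MK-801/vehicle 0%. Kruskal–Wallis, Dunn's.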

male Lister‐hooded rats = test: 5‐choice serial reaction time task; type: in vivo, rat
How it was run: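 Food-restricted rats held at about 85% of free-feeding weight. Trained to criterion: ≥50 correct trials, ≥70% accuracy, ≤20% omissions (SD 0.7 s, ITI 5 s, LH 5 s). Ten challenge sessions with SD cut from 700 to 500 ms. Upper and lower 15% by mean accuracy taken as high/low performers, n = 9. Test compound in saline given i.p. 10 min pre-test. Repeated-measures ANOVA, Dunnett's.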

[1] = tested on: synaptic transmission in acute slices of the rat PFC; test: Extracellular field potential; type: cell-based
How it was run: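 PFC slices from male Sprague Dawley rats aged 5–6 weeks, cut in ice-cold ACSF (pH 7.4, 95% O2/5% CO2). Layer V fEPSPs (prelimbic/infralimbic) evoked by 100 μs pulses every 30 s to layers II–III. Drugs from DMSO, 0.05% final, applied 30–60 min after 30 min baseline. Amplitude as % of last 10 min baseline; 3–14 slices/group; paired t-test.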

cAMP in the PFC of mice = test: Determination of cAMP in mouse prefrontal cortex; type: in vivo; settings: 30 min after p.o. administration, highest dose tested, P < 0.05
How it was run: (§1)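 Adult male CD-1 mice, n = 8/group, dosed p.o. with vehicle (0.5% Natrosol, 0.01% Tween-80) or test compound. Killed by focused microwave brain irradiation 30 min later. PFC homogenized and centrifuged in 0.5 N HCl; supernatant assayed by ELISA. Detection limits: cGMP 0.02, cAMP 0.03 pmol·mg−1 tissue. One-way ANOVA, Dunnett's.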

cGMP in the PFC of mice = test: Determination of cGMP in mouse prefrontal cortex; type: in vivo; settings: 30 min after p.o. administration, highest dose tested, P < 0.05
How it was run: as §1

[2] = high‐performing rats, 3 mg·kg^−1, mean ± SEM
[3] = high‐performing rats, 6 mg·kg^−1, mean ± SEM
[4] = low‐performing rats, 3 mg·kg^−1, mean ± SEM
[5] = low‐performing rats, 6 mg·kg^−1, mean ± SEM

SMILES: C[C@]12N[C@H](Cc3ccccc31)c1ccccc12 [MK‐801]
- overall time spent to complete the T‐maze task vs. control group (male CD‐1 mice; mice, MK‐801 0.075 mg·kg^−1 s.c., Figure S1a (SKF38393 study)): reduced
- spontaneous alternation vs. vehicle‐injected mice (male CD‐1 mice; mice, MK‐801 0.075 mg·kg^−1 s.c., P < 0.05): significant reduction
- overall time spent to complete the T‐maze task vs. control group (male CD‐1 mice; mice, MK‐801 0.1 mg·kg^−1 s.c., Figure S1b (ITI‐214 study)): reduced
- reduction of spontaneous alternation vs. vehicle‐injected mice (male CD‐1 mice; mice, MK‐801 0.1 mg·kg^−1 s.c., P < 0.05): ~23%

SMILES: Oc1cc2c(cc1O)C(c1ccccc1)CNCC2 (stereo not drawn) [SKF38393]
- Correct latency (male Lister‐hooded rats; [2]): 0.79 ± 0.02 s
- Omissions (male Lister‐hooded rats; [2]): 11.24 ± 2.64 n
- Perseverative responses (male Lister‐hooded rats; [2]): 0.94 ± 0.26 n
- Premature responses (male Lister‐hooded rats; [2]): 3.17 ± 0.72%
- Reward latency (male Lister‐hooded rats; [2]): 1.24 ± 0.06 s
- Correct latency (male Lister‐hooded rats; [3]): 0.83 ± 0.03 s
- Omissions (male Lister‐hooded rats; [3]): 21.65 ± 2.98 n
- Perseverative responses (male Lister‐hooded rats; [3]): 1.06 ± 0.27 n
- Premature responses (male Lister‐hooded rats; [3]): 1.97 ± 0.69 %
- Reward latency (male Lister‐hooded rats; [3]): 1.27 ± 0.06 s
- enhancement of accuracy (male Lister‐hooded rats; high‐performing rats, SKF38393 3 or 6 mg·kg^−1 i.p., P > 0.05): but not high‐performing rats
- Correct latency (male Lister‐hooded rats; [4]): 0.77 ± 0.02 s
- Omissions (male Lister‐hooded rats; [4]): 10.61 ± 1.70 n
- Perseverative responses (male Lister‐hooded rats; [4]): 0.83 ± 0.26 n
- Premature responses (male Lister‐hooded rats; [4]): 3.06 ± 0.27 %
- Reward latency (male Lister‐hooded rats; [4]): 1.21 ± 0.04 s
- Correct latency (male Lister‐hooded rats; [5]): 0.85 ± 0.03 s
- Omissions (male Lister‐hooded rats; [5]): 17.74 ± 2.58 n
- Perseverative responses (male Lister‐hooded rats; [5]): 0.67 ± 0.20 n
- Premature responses (male Lister‐hooded rats; [5]): 2.15 ± 0.49 %
- Reward latency (male Lister‐hooded rats; [5]): 1.31 ± 0.06 s
- effect on synaptic transmission (fEPSP amplitude) ([1]; SKF38393): increased synaptic transmission
- recovery in the cognitive performance (male CD‐1 mice; mice, SKF38393 4 mg·kg^−1 s.c., MK‐801 0.075 mg·kg^−1 s.c.): 67%
- recovery in the cognitive performance (male CD‐1 mice; mice, SKF38393 8 mg·kg^−1 s.c., MK‐801 0.075 mg·kg^−1 s.c.): 43%
- effect on MK‐801‐induced deficits in spontaneous alternation (male CD‐1 mice; mice, SKF38393 8 mg·kg^−1 s.c., P > 0.05 vs. MK‐801 and vehicle): ineffective
- time spent in the T‐maze vs. MK‐801/vehicle‐treated group (male CD‐1 mice; mice, SKF38393 2, 4, 8 mg·kg^−1 s.c.): did not change
- effect on MK‐801‐induced deficits in spontaneous alternation (male CD‐1 mice; mice, SKF38393 2 and 4 mg·kg^−1 s.c., P < 0.05 vs. MK‐801): improved
- maximal effect, recovery in the cognitive function (male CD‐1 mice; mice, SKF38393 s.c., MK‐801 0.075 mg·kg^−1): approximately 67%

SMILES: C/C=C(/C)C(=O)O[C@H]1C(C)=C2[C@H]([C@@H]1OC(=O)CCCCCCC)[C@@](C)(OC(C)=O)C[C@H](OC(=O)CCC)[C@@]1(O)[C@H]2OC(=O)[C@@]1(C)O [thapsigargin]
- effect on forskolin‐induced fEPSP amplitude ([1]; forskolin + thapsigargin (PDE1 activated via Ca^2+/calmodulin)): reduced fEPSPs amplitudes

SMILES: C=C[C@@]1(C)CC(=O)[C@]2(O)[C@@]3(C)[C@@H](O)CCC(C)(C)[C@@H]3[C@H](O)[C@H](OC(C)=O)[C@@]2(C)O1 [forskolin]
- effect on fEPSPs ([1]; forskolin 0.1, 1, 10 μM): increased fEPSPs concentration‐dependently

SMILES: CN1C(=O)c2c(nn(Cc3ccc(-c4cccc(F)n4)cc3)c2Nc2ccccc2)N2C1=N[C@@H]1CCC[C@@H]12 [ITI‐214]
- PFC cAMP vs. vehicle (cAMP in the PFC of mice): significant increase
- PFC cGMP vs. vehicle (cGMP in the PFC of mice): significant increase
- effect on fEPSP amplitude, compound alone ([1]; ITI‐214 per se): did not show any effects per se
- effect on forskolin‐induced fEPSP amplitude with activated PDE1 ([1]; forskolin + thapsigargin + ITI‐214): rescued the reduced fEPSPs amplitudes
- change in alternation of MK‐801‐treated mice (male CD‐1 mice; ITI‐214 0.1 mg·kg^−1 p.o., MK‐801 0.1 mg·kg^−1 s.c.): 0%
- change in alternation of MK‐801‐treated mice (male CD‐1 mice; ITI‐214 1 mg·kg^−1 p.o., MK‐801 0.1 mg·kg^−1 s.c.): 13%
- effect on alternation performance of MK‐801‐treated mice (male CD‐1 mice; ITI‐214 1 mg·kg^−1 p.o., P < 0.05 vs. MK‐801): statistically significant
- change in alternation of MK‐801‐treated mice (male CD‐1 mice; ITI‐214 3 mg·kg^−1 p.o., MK‐801 0.1 mg·kg^−1 s.c.): 12%
- effect on alternation performance of MK‐801‐treated mice (male CD‐1 mice; ITI‐214 3 mg·kg^−1 p.o., P = 0.059 vs. MK‐801): trend towards a significant effect
- change in alternation of MK‐801‐treated mice (male CD‐1 mice; ITI‐214 10 mg·kg^−1 p.o., MK‐801 0.1 mg·kg^−1 s.c.): 10%
- change in alternation of MK‐801‐treated mice (male CD‐1 mice; ITI‐214 30 mg·kg^−1 p.o., MK‐801 0.1 mg·kg^−1 s.c.): 7%
- change in alternation of MK‐801‐treated mice (male CD‐1 mice; ITI‐214 75 mg·kg^−1 p.o., MK‐801 0.1 mg·kg^−1 s.c.): 2%
- recovery in cognitive performance (male CD‐1 mice; mice, ITI‐214 0.1 mg·kg^−1 p.o., MK‐801 0.1 mg·kg^−1 s.c.): 1%
- recovery in cognitive performance (male CD‐1 mice; mice, ITI‐214 1 mg·kg^−1 p.o., MK‐801 0.1 mg·kg^−1 s.c.): 57%
- recovery in cognitive performance (male CD‐1 mice; mice, ITI‐214 3 mg·kg^−1 p.o., MK‐801 0.1 mg·kg^−1 s.c.): 51%
- recovery in cognitive performance (male CD‐1 mice; mice, ITI‐214 10 mg·kg^−1 p.o., MK‐801 0.1 mg·kg^−1 s.c.): 45%
- recovery in cognitive performance (male CD‐1 mice; mice, ITI‐214 30 mg·kg^−1 p.o., MK‐801 0.1 mg·kg^−1 s.c.): 32%
- recovery in cognitive performance (male CD‐1 mice; mice, ITI‐214 75 mg·kg^−1 p.o., MK‐801 0.1 mg·kg^−1 s.c.): 11%
- time spent in the T‐maze vs. MK‐801/vehicle‐treated group (male CD‐1 mice; mice, ITI‐214 0.1–75 mg·kg^−1 p.o.): did not change
- maximal effect, recovery in the cognitive function (male CD‐1 mice; mice, ITI‐214 p.o., MK‐801 0.1 mg·kg^−1): approximately 57%
